Results on three compounds are retold here after ChEMBL document CHEMBL3632613, “Pharmacokinetic, pharmacodynamic and metabolic characterization of a brain retentive microtubule (MT)-stabilizing triazolopyrimidine” (Bioorg Med Chem Lett, 2015).

The test system of series [1] is Plasma. Kind of series: Drug level in mouse plasma treated with at 5 mg/kg, ip cmpound-4 assessed as compound formation. The note with it: in vivo.
Series [2] is described as follows: Retention time of the compound in mouse liver microsomes by LC-MS/MS method. The series is classed as ADME. (In general: Liver microsomes are vesicles of endoplasmic reticulum, rich in cytochrome P450 enzymes.)
Series [3] relates to QBI293. Kind of series: Cytotoxic activity against human QBI293 cells assessed as reduction in cel viability incubated for 24 hrs by alamar blue assay. It counts as functional, cell-based. The procedure, abridged: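 QBI293 cells seeded 10,000/well, grown overnight at 37°C, 5% CO2, then exposed in triplicate to a nM–µM range (diluted from 20 mM DMSO stocks; 0.25% DMSO vehicle as 0% toxicity, 100 µM tubercidin as 100%) for 18 h. Alamar Blue was then added at 10% of well volume for another 6 h. Fluorescence read at ex 550/em 590 nm. Percent cytotoxicity was derived from RFUs.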

Series [4] has as its system QBI293. Kind of series: Stabilization of microtubule in human QBI293 cells assessed as increase in acetylated alpha-tubulin up to 1 uM incubated for 4 hrs. The series is classed as cell-based.
The subject of series [5] is Mus musculus. Kind of series: In-vivo stabilization of microtubule in normal mouse assessed as increase in acetylated alpha-tubulin at 5 mg/kg, ip administered as two doses after 1 day. It counts as functional, organism-based.
In series [6] the test system is Plasma. Kind of series: Drug metabolism in mouse plasma assessed as formation of (S)-3-(4-(5-chloro-7-((1,1,1-trifluoropropan-2-yl)amino)-[1,2,4]triazolo[1,5-a]pyrimidin-6-yl)-3,5-difluorophenoxy)propanoic acid at 5 mg/kg, ip. The note with it: in vivo.
The nature of series [7]: Half life in rat brain at 5 mg/kg, ip. It counts as ADME, organism-based.
The test system of series [8] is Brain. Kind of series: Drug level in rat brain at 5 mg/kg, ip administered as two repeated doses separated by 4 hrs interval. It counts as ADME, organism-based. As to conditions: in vivo.
Series [9] relates to Brain. Kind of series: Drug level in rat brain at 5 mg/kg, ip administered as single dose after 4 hrs. It counts as ADME, organism-based. The note with it: in vivo.
Series [10] in a line: Half life in rat plasma at 5 mg/kg, ip. The series is classed as ADME, organism-based.
Series [11] concerns Plasma. Kind of series: Drug metabolism in mouse plasma assessed as formation of (S)-4-(5-chloro-7-((1,1,1-trifluoropropan-2-yl)amino)-[1,2,4]triazolo[1,5-a]pyrimidin-6-yl)-3,5-difluorophenol at 5 mg/kg, ip. As to conditions: in vivo.

Active and inactive are the calls of the source. No cut-off for these calls is given here.

With `C[C@H](Nc1c(-c2c(F)cc(O)cc2F)c(Cl)nc2ncnn12)C(F)(F)F`, the Drug metabolism result in [1] is on record as “metabolite_detected”. The compound also showed a Retention_time in series [2] of 6.73 min. Also, in [3], the outcome was inactive. Besides, the inhibition result in series [4] was “inactive”.
Broadly, the half-life is the time in which the quantity being followed falls by half. A low value points to rapid decline. Regarding `C[C@H](Nc1c(-c2c(F)cc(OCCCO)cc2F)c(Cl)nc2ncnn12)C(F)(F)F`, the result in series [5] and in series [3] was Active. In addition, the Drug metabolism entry in [6] and in series [11] was “metabolite_detected” throughout. Also, the Retention_time in series [2] is 6.91 min. Further, the values for the half-life in series [7] and in series [10] were 420 min and 150 min, respectively. The Drug uptake entry in [8] and in series [9] was “Active” each time. In addition, the inhibition result in [4] was “Active”.
For the compound `C[C@H](Nc1c(-c2c(F)cc(OCCC(=O)O)cc2F)c(Cl)nc2ncnn12)C(F)(F)F`, in series [1], the Drug metabolism entry is recorded as “metabolite_detected”. Further, in series [2], the Retention_time was found to be 6.9 min. The result in series [3] was inactive. In addition, the inhibition result in [4] is “inactive”.
